OXTR potentiate = potentiators of human oxytocin receptor; P30559; CHO-OTR cells, Fluo-8 calcium fluorescence, potentiator mode; 0% = oxytocin EC15, 100% = EC100; activation, % at 3 µM; actives 0.061% (n = 320,000);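 active means activation above that plate's cutoff, the mean activation of tested compounds plus 3 SD, cut at about 6.6% in these data, passing the limit was not always enough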
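Material: CHO-OTR cells, human receptor; compound dosing: single dose, 3.0 µM nominal final compound concentration; schedule: 6 min compound pre-incubation at room temperature, 100 s kinetic read; measured by: kinetic Fluo-8 calcium fluorescence; read-out basis: % activation vs EC15 and EC100 oxytocin; controls: EC15 oxytocin alone as 0%, 75 nM oxytocin as 100%; replicates: singlicate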
TAAR1 ag = human TAAR1 agonism; CHO RD-HGA16 TAAR1, Fluo-8 calcium fluorescence; vehicle wells 0%, saturating PEA agonist 100%; activation, % at 3 µM; actives 0.99% (n = 360,000); AID 624467;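 active means activation above the mean activation of all test compounds in the run plus 3 SD, cut at about 38% in these data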
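Assay system: CHO-derived RD-HGA16 cells with stable Gα16 and human TAAR1; timing: 17-24 h seeding, 75 min 37 °C dye, 30 min RT; read-out: % activation from peak over basal fluorescence ratio, DMSO-to-PEA scaled; measured by: kinetic Fluo-8 calcium fluorescence; benchmarks: low control DMSO, high control PEA (EC100); doses: 3 µM single concentration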
V1aR counter = counter-screen for oxytocin receptor agonists: human V1a receptor agonists | CHO-V1R cells, Fluo-8 calcium fluorescence, agonist mode; 0% DMSO, 100% 3 nM vasopressin | activation, % at 3 µM | actives 0.25% (n = 320,000) | AID 2797;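 active means activation above the mean activation of all tested compounds plus 3 SD, per screening run, cut at about 20% in these data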;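 further: signal is peak over basal fluorescence ratio across a 100 second FLIPR read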
Target sequence (P37288 whole entry, looked up): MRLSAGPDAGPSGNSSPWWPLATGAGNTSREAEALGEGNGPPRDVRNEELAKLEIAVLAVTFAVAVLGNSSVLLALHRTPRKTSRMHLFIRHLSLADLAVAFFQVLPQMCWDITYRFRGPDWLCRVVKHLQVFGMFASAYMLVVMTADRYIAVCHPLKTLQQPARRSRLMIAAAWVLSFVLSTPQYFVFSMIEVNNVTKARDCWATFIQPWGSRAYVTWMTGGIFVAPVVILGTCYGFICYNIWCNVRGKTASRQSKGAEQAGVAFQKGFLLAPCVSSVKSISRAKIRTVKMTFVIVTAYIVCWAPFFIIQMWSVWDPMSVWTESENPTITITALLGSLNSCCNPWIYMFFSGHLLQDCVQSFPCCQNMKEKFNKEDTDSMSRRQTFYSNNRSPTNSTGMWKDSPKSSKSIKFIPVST
OXTR ag = human OXTR agonism | activation, % at 3 µM | CHO-OTR cells, Fluo-8 calcium fluorescence; normalized: DMSO 0%, oxytocin 100% | actives 0.32% (n = 320,000) | P30559;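 active means activation above the mean of all tested compounds plus 3 SD, cutoff set per screening run, cut at about 20% in these data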;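 further: peak over basal fluorescence ratio from a 100 s FLIPR kinetic read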
TAAR1 antagonist = human TAAR1 antagonism. actives 1.5% (n = 360,000). inhibition, % at 3 µM. AID 624466. CHO RD-HGA16 TAAR1, Fluo-8 calcium fluorescence, antagonist;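 active means inhibition above a per-plate cutoff, the mean inhibition of test compounds on that plate plus 3 SD, cut at about 49% in these data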
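Test system: CHO RD-HGA16 cells bearing hTAAR1 | Reagent: β-PEA, EC80 | Compound dosing: 3 µM, single point | Schedule: Dye loading 75 min at 37 °C, then 30 min room temperature | Signal: Calcium fluorescence with Fluo-8 | Evaluation: Percent inhibition of PEA-evoked calcium signal, max/basal emission ratio | Control set: DMSO-only wells and EC80 β-PEA-stimulated wells | Repeats: Singlicate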
TAAR1 nonsel count = counter-screen for TAAR1 antagonists: nonselective antagonists; shares compounds with TAAR1 antagonist; counterscreen cell line, calcium fluorescence, antagonist mode; inhibition, % at 3 µM; actives 77% (n = 2,400); AID 651780; in the data active means inhibition above about 22%;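 further: CHO-Ga16 host cells stimulated with ATP at an EC80 level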
TAAR1 ant conf = confirmation of human TAAR1 antagonists. shares compounds with TAAR1 antagonist. TAAR1-expressing cells, fluorescence antagonist read-out. inhibition, % at 3 µM. actives 40% (n = 2,400); in the data active means inhibition above about 49%;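 further: CHO-Ga16 host cells challenged with agonist PEA near its EC80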
Ga16 ag counter = nonselective Ga16 agonist in TAAR1 antagonist counter-screen | activation, % at 3 µM | actives 18% (n = 2,400) | shares compounds with TAAR1 antagonist | Ga16-expressing cells, calcium fluorescence, agonist counterscreen; in the data active means activation above about 12%
TAAR1 ag counter = activates human TAAR1 in antagonist counter-screen; shares compounds with TAAR1 antagonist; hTAAR1 cell line, fluorescence activation, agonist mode; activation, % at 3 µM; actives 2% (n = 2,400); AID 651955; in the data active means activation above about 37%;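 further: CHO cells stably expressing TAAR1 with calcium dye readout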
A number is an active result. This is a sample that favours compounds with a hit; in the whole collection about 2.3% have one here.

O=C(C(=O)N1CCC(CNS(=O)(=O)c2cccc3ccccc23)CC1)c1cccs1 was read as TAAR1 ag inactive and TAAR1 antagonist inactive.
`Cc1cccc(Cn2c(NCCO)nc3c2c(=O)n(C)c(=O)n3C)c1` gave OXTR potentiate inactive, TAAR1 ag inactive, V1aR counter inactive, OXTR ag inactive and TAAR1 antagonist inactive.
Cc1cc(C)c2c(N)c(C(=O)c3ccc(Cl)cc3Cl)sc2n1 was read as OXTR potentiate inactive, TAAR1 ag inactive, V1aR counter inactive, OXTR ag inactive, TAAR1 antagonist 76, TAAR1 nonsel count 37, TAAR1 ant conf 55, Ga16 ag counter inactive and TAAR1 ag counter inactive.
CN(C)CCN(Cc1ccccc1)C(=O)[C@H](Cc1ccccc1)N1C(=O)c2ccccc2C1=O was read as OXTR potentiate inactive, TAAR1 ag inactive, V1aR counter inactive, OXTR ag inactive and TAAR1 antagonist inactive.
C/C(=N\NC(=O)C1(C)CC1(Br)Br)c1cccc(NC(=O)c2ccc(C)o2)c1 (centres undefined) was read as OXTR potentiate inactive, TAAR1 ag inactive, V1aR counter inactive, OXTR ag inactive, TAAR1 antagonist 84.8, TAAR1 nonsel count 25.7, TAAR1 ant conf 72.5, Ga16 ag counter inactive and TAAR1 ag counter 39.4.
Screening Cc1nn(-c2ccccc2)c(C)c1NC(=O)COC(=O)c1ccc(O)cc1O returned TAAR1 ag inactive, TAAR1 antagonist 75.6, TAAR1 nonsel count 29.4, TAAR1 ant conf 55.2, Ga16 ag counter inactive and TAAR1 ag counter inactive.
Screening O=C(Nc1cccc(-c2nc3ccccc3o2)c1)c1ccc(N2C(=O)C3C4C=CC(C4)C3C2=O)cc1 (centres undefined) returned OXTR potentiate inactive, TAAR1 ag inactive, V1aR counter inactive, OXTR ag inactive, TAAR1 antagonist 63, TAAR1 nonsel count 39, TAAR1 ant conf 58, Ga16 ag counter inactive and TAAR1 ag counter inactive.
`COc1ccc(CNC(=O)COc2ccc(S(=O)(=O)N3CCCCC3)cc2Cl)cc1` gave OXTR potentiate inactive, TAAR1 ag inactive, V1aR counter inactive, OXTR ag inactive, TAAR1 antagonist 73, TAAR1 nonsel count 26, TAAR1 ant conf inactive, Ga16 ag counter inactive and TAAR1 ag counter inactive.
For COC(=O)[C@]12C[C@H](CC(=O)N3CCSCC3)C(=O)N(CCC3=CCCCC3)C1=C[C@H](COCc1ccccc1)O[C@@H]2C the results were TAAR1 ag inactive and TAAR1 antagonist inactive.
`FC(F)Sc1ccc(NC(=S)N2CCN(c3ccccn3)CC2)cc1` gave TAAR1 ag inactive and TAAR1 antagonist inactive.
`CC(C)(C)c1ccc(OCc2ccc(C(=O)N/N=C/c3ccc([N+](=O)[O-])cc3)o2)cc1` gave OXTR potentiate inactive, TAAR1 ag inactive, V1aR counter inactive, OXTR ag inactive, TAAR1 antagonist 53, TAAR1 nonsel count 31, TAAR1 ant conf inactive, Ga16 ag counter inactive and TAAR1 ag counter inactive.
Screening COC(=O)C1=C(C)N(Cc2ccccc2)C(=NCc2ccco2)N[C@H]1c1cccc(F)c1 returned OXTR potentiate inactive, TAAR1 ag inactive, V1aR counter inactive, OXTR ag inactive and TAAR1 antagonist inactive.
`CC(C)c1ccc(-c2nn(-c3ccccc3)cc2C(=O)NCC2CCCO2)cc1` (centres undefined) gave OXTR potentiate inactive, TAAR1 ag inactive, V1aR counter inactive, OXTR ag inactive, TAAR1 antagonist 88, TAAR1 nonsel count inactive, TAAR1 ant conf inactive, Ga16 ag counter inactive and TAAR1 ag counter inactive.
